Values after ≈ are worked out from the molar mass of the structure shown. Active and inactive are the calls of the source. No cut-off for these calls is given here.
How the values were obtained:
Enterococcus faecium = test: Antimicrobial activity against vancomycin-resistant Enterococcus faecium ATCC 700221 assessed as bacterial growth inhibitions by CLSI protocol based microdilution method; assay type: functional
Staphylococcus aureus [1] = test: Antimicrobial activity against methicillin-resistant Staphylococcus aureus ATCC 33592 assessed as bacterial growth inhibitions by CLSI protocol based microdilution method; assay type: functional
Staphylococcus aureus [2] = test: Antimicrobial activity against antibiotic-resistant Staphylococcus aureus BM-2312 assessed as bacterial growth inhibitions by CLSI protocol based microdilution method; assay type: functional
Staphylococcus aureus [3] = test: Antimicrobial activity against methicillin-resistant Staphylococcus aureus ATCC 700699 assessed as bacterial growth inhibitions by CLSI protocol based microdilution method; assay type: functional
Staphylococcus aureus [4] = test: Antimicrobial activity against methicillin-resistant Staphylococcus aureus ATCC 33591 assessed as bacterial growth inhibitions by CLSI protocol based microdilution method; assay type: functional
[5] = system: Staphylococcus epidermidis; test: Antimicrobial activity against methicillin-resistant Staphylococcus epidermidis ATCC 700296 assessed as bacterial growth inhibitions by CLSI protocol based microdilution method; assay type: functional
Staphylococcus aureus [6] = test: Antimicrobial activity against methicillin-susceptible Staphylococcus aureus ATCC 25923 assessed as bacterial growth inhibitions by CLSI protocol based microdilution method; assay type: functional
Bacillus subtilis = test: Antimicrobial activity against Bacillus subtilis ATCC 6623 assessed as bacterial growth inhibitions by CLSI protocol based microdilution method; assay type: functional
Outline: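 Broth microdilution starting at 50 µg/ml with 2-fold serial dilutions; run in triplicate.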

Enterococcus faecalis = test: Antimicrobial activity against vancomycin-susceptible Enterococcus faecalis ATCC 29212 assessed as bacterial growth inhibitions by CLSI protocol based microdilution method

Row | SMILES | MIC (Enterococcus faecium) | MIC (Staphylococcus aureus [1]) | MIC (Staphylococcus aureus [2]) | MIC (Staphylococcus aureus [3]) | MIC (Staphylococcus aureus [4]) | MIC [5] | MIC (Staphylococcus aureus [6]) | MIC (Bacillus subtilis) | MIC (Enterococcus faecalis)
1 | Cc1ccc(NCc2cn(-c3ccc(C(=O)O)cc3)nc2-c2ccc(C(F)(F)F)cc2)cc1Cl | 0.78 µg/mL (≈ 1.61 µM) | 0.78 µg/mL (≈ 1.61 µM) | 0.78 µg/mL (≈ 1.61 µM) | 0.78 µg/mL (≈ 1.61 µM) | 0.78 µg/mL (≈ 1.61 µM) | 1.56 µg/mL (≈ 3.21 µM) | 0.78 µg/mL (≈ 1.61 µM) | 0.78 µg/mL (≈ 1.61 µM) | 3.12 µg/mL (≈ 6.42 µM)
2 | O=C(O)c1ccc(-n2cc(CNc3ccc(Br)c(Cl)c3F)c(-c3ccc(C(F)(F)F)cc3)n2)cc1 | – | – | – | – | – | – | – | – | 0.78 µg/mL (≈ 1.37 µM)
3 | O=C(O)c1ccc(-n2cc(CNc3ccc(F)c(F)c3F)c(-c3ccc(C(F)(F)F)cc3)n2)cc1 | 3.12 µg/mL (≈ 6.35 µM) | 1.56 µg/mL (≈ 3.17 µM) | 1.56 µg/mL (≈ 3.17 µM) | 1.56 µg/mL (≈ 3.17 µM) | 1.56 µg/mL (≈ 3.17 µM) | 3.12 µg/mL (≈ 6.35 µM) | 1.56 µg/mL (≈ 3.17 µM) | 0.78 µg/mL (≈ 1.59 µM) | inactive
4 | O=C(O)c1ccc(-n2cc(CNc3cc(F)c(C(F)(F)F)cc3F)c(-c3ccc(C(F)(F)F)cc3)n2)cc1 | 0.78 µg/mL (≈ 1.44 µM) | 0.78 µg/mL (≈ 1.44 µM) | 0.78 µg/mL (≈ 1.44 µM) | 0.78 µg/mL (≈ 1.44 µM) | 0.78 µg/mL (≈ 1.44 µM) | – | 0.78 µg/mL (≈ 1.44 µM) | 0.78 µg/mL (≈ 1.44 µM) | 1.56 µg/mL (≈ 2.88 µM)
5 | O=C(O)c1ccc(-n2cc(CNc3cccc(F)c3)c(-c3ccc(C(F)(F)F)cc3)n2)cc1 | 6.25 µg/mL (≈ 13.7 µM) | 3.12 µg/mL (≈ 6.85 µM) | 3.12 µg/mL (≈ 6.85 µM) | 3.12 µg/mL (≈ 6.85 µM) | 3.12 µg/mL (≈ 6.85 µM) | 6.25 µg/mL (≈ 13.7 µM) | 3.12 µg/mL (≈ 6.85 µM) | 1.56 µg/mL (≈ 3.43 µM) | 25 µg/mL (≈ 54.9 µM)
6 | O=C(O)c1ccc(-n2cc(CNc3ccc(F)c(Cl)c3)c(-c3ccc(C(F)(F)F)cc3)n2)cc1 | 1.56 µg/mL (≈ 3.18 µM) | 0.78 µg/mL (≈ 1.59 µM) | 0.78 µg/mL (≈ 1.59 µM) | 1.56 µg/mL (≈ 3.18 µM) | 0.78 µg/mL (≈ 1.59 µM) | 3.12 µg/mL (≈ 6.37 µM) | 0.78 µg/mL (≈ 1.59 µM) | 0.78 µg/mL (≈ 1.59 µM) | 6.25 µg/mL (≈ 12.8 µM)
7 | O=C(O)c1ccc(-n2cc(CNc3cc(C(F)(F)F)ccc3F)c(-c3ccc(C(F)(F)F)cc3)n2)cc1 | 1.56 µg/mL (≈ 2.98 µM) | 1.56 µg/mL (≈ 2.98 µM) | 0.78 µg/mL (≈ 1.49 µM) | 0.78 µg/mL (≈ 1.49 µM) | 0.78 µg/mL (≈ 1.49 µM) | 3.12 µg/mL (≈ 5.96 µM) | 1.56 µg/mL (≈ 2.98 µM) | 0.78 µg/mL (≈ 1.49 µM) | 6.25 µg/mL (≈ 11.9 µM)
8 | O=C(O)c1ccc(-n2cc(CNc3ccc(Cl)c(Cl)c3F)c(-c3ccc(C(F)(F)F)cc3)n2)cc1 | 0.78 µg/mL (≈ 1.49 µM) | 0.78 µg/mL (≈ 1.49 µM) | 0.78 µg/mL (≈ 1.49 µM) | 0.78 µg/mL (≈ 1.49 µM) | 0.78 µg/mL (≈ 1.49 µM) | 0.78 µg/mL (≈ 1.49 µM) | 0.78 µg/mL (≈ 1.49 µM) | 0.78 µg/mL (≈ 1.49 µM) | 1.56 µg/mL (≈ 2.98 µM)
9 | O=C(O)c1ccc(-n2cc(CNc3cccc(C(F)(F)F)c3)c(-c3ccc(C(F)(F)F)cc3)n2)cc1 | 1.56 µg/mL (≈ 3.09 µM) | 0.78 µg/mL (≈ 1.54 µM) | 1.56 µg/mL (≈ 3.09 µM) | 0.38 µg/mL (≈ 0.752 µM) | 0.78 µg/mL (≈ 1.54 µM) | 1.56 µg/mL (≈ 3.09 µM) | 1.56 µg/mL (≈ 3.09 µM) | 0.78 µg/mL (≈ 1.54 µM) | 6.25 µg/mL (≈ 12.4 µM)
10 | O=C(O)c1ccc(-n2cc(CNc3ccc(Br)cc3)c(-c3ccc(C(F)(F)F)cc3)n2)cc1 | 0.78 µg/mL (≈ 1.51 µM) | 1.56 µg/mL (≈ 3.02 µM) | 0.78 µg/mL (≈ 1.51 µM) | 0.78 µg/mL (≈ 1.51 µM) | 0.78 µg/mL (≈ 1.51 µM) | 3.12 µg/mL (≈ 6.04 µM) | 0.78 µg/mL (≈ 1.51 µM) | 0.78 µg/mL (≈ 1.51 µM) | 6.25 µg/mL (≈ 12.1 µM)
11 | O=C(O)c1ccc(-n2cc(CNc3ccc(Cl)c(C(F)(F)F)c3)c(-c3ccc(C(F)(F)F)cc3)n2)cc1 | 0.78 µg/mL (≈ 1.44 µM) | 0.78 µg/mL (≈ 1.44 µM) | 0.78 µg/mL (≈ 1.44 µM) | 0.78 µg/mL (≈ 1.44 µM) | 0.78 µg/mL (≈ 1.44 µM) | 0.78 µg/mL (≈ 1.44 µM) | 0.78 µg/mL (≈ 1.44 µM) | 0.78 µg/mL (≈ 1.44 µM) | 0.78 µg/mL (≈ 1.44 µM)
12 | O=C(O)c1ccc(-n2cc(CNc3cc(F)c(F)c(F)c3)c(-c3ccc(C(F)(F)F)cc3)n2)cc1 | 0.78 µg/mL (≈ 1.59 µM) | 0.78 µg/mL (≈ 1.59 µM) | 0.78 µg/mL (≈ 1.59 µM) | 0.78 µg/mL (≈ 1.59 µM) | 0.78 µg/mL (≈ 1.59 µM) | 1.56 µg/mL (≈ 3.17 µM) | 0.78 µg/mL (≈ 1.59 µM) | 0.78 µg/mL (≈ 1.59 µM) | 1.56 µg/mL (≈ 3.17 µM)
13 | NS(=O)(=O)c1ccc(NCc2cn(-c3ccc(C(=O)O)cc3)nc2-c2ccc(C(F)(F)F)cc2)cc1 | inactive | 50 µg/mL (≈ 96.8 µM) | 50 µg/mL (≈ 96.8 µM) | 0.39 µg/mL (≈ 0.755 µM) | 50 µg/mL (≈ 96.8 µM) | 50 µg/mL (≈ 96.8 µM) | 50 µg/mL (≈ 96.8 µM) | 50 µg/mL (≈ 96.8 µM) | inactive
14 | O=C(O)c1ccc(-n2cc(CNc3cc(Cl)c(O)c(Cl)c3)c(-c3ccc(C(F)(F)F)cc3)n2)cc1 | inactive | 50 µg/mL (≈ 95.7 µM) | 50 µg/mL (≈ 95.7 µM) | 50 µg/mL (≈ 95.7 µM) | 50 µg/mL (≈ 95.7 µM) | 50 µg/mL (≈ 95.7 µM) | 50 µg/mL (≈ 95.7 µM) | 12.5 µg/mL (≈ 23.9 µM) | 50 µg/mL (≈ 95.7 µM)
15 | N#Cc1ccc(NCc2cn(-c3ccc(C(=O)O)cc3)nc2-c2ccc(C(F)(F)F)cc2)cc1C(F)(F)F | 6.25 µg/mL (≈ 11.8 µM) | 0.78 µg/mL (≈ 1.47 µM) | 1.56 µg/mL (≈ 2.94 µM) | 1.56 µg/mL (≈ 2.94 µM) | 0.78 µg/mL (≈ 1.47 µM) | 3.12 µg/mL (≈ 5.88 µM) | 1.56 µg/mL (≈ 2.94 µM) | 0.78 µg/mL (≈ 1.47 µM) | 12.5 µg/mL (≈ 23.6 µM)
16 | O=C(O)c1ccc(-n2cc(CNc3ccc(Br)c(Cl)c3)c(-c3ccc(C(F)(F)F)cc3)n2)cc1 | 0.78 µg/mL (≈ 1.42 µM) | 0.78 µg/mL (≈ 1.42 µM) | 0.78 µg/mL (≈ 1.42 µM) | 0.78 µg/mL (≈ 1.42 µM) | 0.78 µg/mL (≈ 1.42 µM) | 0.78 µg/mL (≈ 1.42 µM) | 0.78 µg/mL (≈ 1.42 µM) | 0.78 µg/mL (≈ 1.42 µM) | 1.56 µg/mL (≈ 2.83 µM)
17 | O=C(O)c1ccc(-n2cc(CNc3ccc(Cl)c(Cl)c3)c(-c3ccc(C(F)(F)F)cc3)n2)cc1 | 0.78 µg/mL (≈ 1.54 µM) | 0.78 µg/mL (≈ 1.54 µM) | 0.78 µg/mL (≈ 1.54 µM) | 1.56 µg/mL (≈ 3.08 µM) | 0.78 µg/mL (≈ 1.54 µM) | – | 0.78 µg/mL (≈ 1.54 µM) | 0.78 µg/mL (≈ 1.54 µM) | –
18 | O=C(O)c1ccc(-n2cc(CNc3cc(C(F)(F)F)cc(C(F)(F)F)c3)c(-c3ccc(C(F)(F)F)cc3)n2)cc1 | 0.78 µg/mL (≈ 1.36 µM) | 0.78 µg/mL (≈ 1.36 µM) | 0.78 µg/mL (≈ 1.36 µM) | 0.78 µg/mL (≈ 1.36 µM) | 0.78 µg/mL (≈ 1.36 µM) | 1.56 µg/mL (≈ 2.72 µM) | 0.78 µg/mL (≈ 1.36 µM) | 0.78 µg/mL (≈ 1.36 µM) | 0.78 µg/mL (≈ 1.36 µM)
19 | O=C(O)c1ccc(-n2cc(CNc3cc(Cl)cc(C(F)(F)F)c3)c(-c3ccc(C(F)(F)F)cc3)n2)cc1 | 0.78 µg/mL (≈ 1.44 µM) | 0.78 µg/mL (≈ 1.44 µM) | 0.78 µg/mL (≈ 1.44 µM) | 0.78 µg/mL (≈ 1.44 µM) | 0.78 µg/mL (≈ 1.44 µM) | 1.56 µg/mL (≈ 2.89 µM) | 0.78 µg/mL (≈ 1.44 µM) | 0.78 µg/mL (≈ 1.44 µM) | 6.25 µg/mL (≈ 11.6 µM)
20 | O=C(O)c1ccc(-n2cc(CNc3ccc(F)c(F)c3)c(-c3ccc(C(F)(F)F)cc3)n2)cc1 | 3.12 µg/mL (≈ 6.59 µM) | 1.56 µg/mL (≈ 3.3 µM) | 1.56 µg/mL (≈ 3.3 µM) | 0.78 µg/mL (≈ 1.65 µM) | 1.56 µg/mL (≈ 3.3 µM) | 6.25 µg/mL (≈ 13.2 µM) | 1.56 µg/mL (≈ 3.3 µM) | – | 12.5 µg/mL (≈ 26.4 µM)
21 | O=C(O)c1ccc(-n2cc(CNc3cccc(Cl)c3F)c(-c3ccc(C(F)(F)F)cc3)n2)cc1 | 0.78 µg/mL (≈ 1.59 µM) | 1.56 µg/mL (≈ 3.18 µM) | 0.78 µg/mL (≈ 1.59 µM) | 3.12 µg/mL (≈ 6.37 µM) | 1.56 µg/mL (≈ 3.18 µM) | – | 1.56 µg/mL (≈ 3.18 µM) | 0.78 µg/mL (≈ 1.59 µM) | –
22 | O=C(O)c1ccc(-n2cc(CNc3ccc(Br)c(C(F)(F)F)c3)c(-c3ccc(C(F)(F)F)cc3)n2)cc1 | 0.78 µg/mL (≈ 1.33 µM) | 3.12 µg/mL (≈ 5.34 µM) | 3.12 µg/mL (≈ 5.34 µM) | 3.12 µg/mL (≈ 5.34 µM) | 0.78 µg/mL (≈ 1.33 µM) | 12.5 µg/mL (≈ 21.4 µM) | 3.12 µg/mL (≈ 5.34 µM) | 3.12 µg/mL (≈ 5.34 µM) | –
